Only some compounds are listed: those with a hit (about 2.1% of all), similar ones and a draw of the others.
CXCR6 inh: inhibitors of human CXCR6 receptor. AID 602244. hit rate 0.36% among 360,000. inhibition, % at 20 µM. CHO-K1 PathHunter CXCR6 beta-arrestin, luminescence. O00574; in the data active = inhibition above about 34%, passing the limit was not always enough;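 note: antagonist mode with CXCL16 agonist at 10 nM final; 0% = 10 nM CXCL16 with DMSO and 100% = unstimulated wells without agonist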
Target sequence (O00574 whole entry, looked up): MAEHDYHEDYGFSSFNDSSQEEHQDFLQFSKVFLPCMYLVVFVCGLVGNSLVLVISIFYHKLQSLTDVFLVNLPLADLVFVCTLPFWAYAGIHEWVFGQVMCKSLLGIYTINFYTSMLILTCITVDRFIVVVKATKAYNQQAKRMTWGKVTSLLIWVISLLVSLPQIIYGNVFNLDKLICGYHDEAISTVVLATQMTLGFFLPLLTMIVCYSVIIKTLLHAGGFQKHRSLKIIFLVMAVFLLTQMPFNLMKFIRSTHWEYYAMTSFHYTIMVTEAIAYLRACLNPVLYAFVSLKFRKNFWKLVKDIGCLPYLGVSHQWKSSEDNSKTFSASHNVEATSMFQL
EBI2 block: EBI2 (human) antagonism; P32249; AID 651636; hit rate 0.81% among 360,000; EBI2 beta-arrestin recruitment, luminescence, 7a,25-OHC stimulated; inhibition, % at 5 µM; in the data active = inhibition above about 38%;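 note: enzyme fragment complementation signal reports receptor beta-arrestin coupling in cells; 0% = agonist plus DMSO wells and 100% = wells without agonist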
m5-HT2A agonist: mouse HTR2A agonism via beta-arrestin recruitment | CHO-K1 mHTR2A beta-arrestin complementation, luminescence; percent of 30 µM serotonin response | P35363 | activation, % at 7.6 µM | hit rate 0.66% among 360,000;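 active = activation above a run cutoff, the mean activation of all tested compounds plus 3 SD, cut at about 14% in these data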;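 note: 0% = plate median of compound wells and 100% = 30 µM serotonin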
APJ ag: agonists of human APJ apelin receptor. CHO-K1 APJ PathHunter beta-arrestin, luminescence; 0% DMSO wells, 100% apelin. activation, % at 20 µM. hit rate 0.11% among 330,000. AID 2520;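 active = activation more than six SD over the plate average, tested at 20 µM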;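 note: 0% = DMSO alone and 100% = apelin-13 at 10 nM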
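Test system – PathHunter CHO-K1 APJ (AGTRL-1) beta-arrestin reporter cells · Input – 1000 cells/well · Compound – single test compound dose, 20 µM final, 1% DMSO · Times – compound stimulation 90 min at 25 °C, detection 60 min · Technique – beta-gal luminescence · Read-out basis – APJ–arrestin association signal · Control set – negative DMSO alone, positive Apelin-13 at 10 nM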
CCR6 antag: antagonists of human CCR6 receptor; P51684; CHO-K1 CCR6 PathHunter beta-arrestin, luminescence, CCL20-stimulated; inhibition, % at 20 µM; hit rate 0.49% among 340,000;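 active = compounds whose inhibition of the agonist-driven luminescence signal at 20 µM reaches about 50%, limit read from the data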;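 note: cells stimulated with CCL20 at 14 nM final; plate controls were DMSO with CCL20 for no effect and DMSO without agonist for full effect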
APJ antagonist: antagonists of human APJ apelin receptor; hit rate 0.32% among 330,000; inhibition, % at 20 µM; CHO-K1 APJ beta-arrestin complementation, luminescence; AID 2521; P35414;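 active = inhibition above about 40% at 20 µM, limit read from the data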;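 note: cells challenged with 10 nM apelin-13 agonist together with compound; plate controls were apelin-13 plus DMSO wells for no effect and DMSO wells lacking apelin-13 for full effect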
An asterisk follows results filed as active.

`O=[N+]([O-])c1ccc(O)c(/C=N/Nc2nn[nH]n2)c1` gave CXCR6 inh 44.0*, EBI2 block 7.4, m5-HT2A agonist -8.7, APJ ag -3.5 and APJ antagonist 14.1.
COc1ccc(N2C(=O)CC(Sc3nnnn3-c3ccc(F)cc3)C2=O)cc1 (stereo not drawn) was read as CXCR6 inh 102.2*, EBI2 block -0.8, m5-HT2A agonist 3.8, APJ ag -2.1, CCR6 antag 96.0* and APJ antagonist -34.2.
`Cc1ccc(C2C3CSCC=C3C(C#N)=C(N)C2(C#N)C#N)cc1` (stereo not drawn) gave CXCR6 inh 10.9, EBI2 block 3.2, m5-HT2A agonist 3.8, APJ ag -5.9, CCR6 antag 52.4* and APJ antagonist 1.8.
For CCCCCCOC(=O)c1ccc(OC(=O)c2cccnc2)cc1 the results were CXCR6 inh -3.7, EBI2 block -30.8, m5-HT2A agonist 22.2*, APJ ag -3.6, CCR6 antag 11.1 and APJ antagonist -21.2.
C/C(=N\Nc1cc(-c2ccccc2)nc(-c2ccccc2)n1)c1ccc(O)c(C)c1 was read as CXCR6 inh 17.5, EBI2 block 51.2*, m5-HT2A agonist 0.2, APJ ag 0.9, CCR6 antag -13.4 and APJ antagonist -11.9.
For CCC(=O)C1CCCN(C(=O)c2cccc(OC3CCN(S(C)(=O)=O)CC3)c2)C1 (stereo not drawn) the results were CXCR6 inh 1.3, EBI2 block -10.0, m5-HT2A agonist 2.0, APJ ag 0.8, CCR6 antag 3.4 and APJ antagonist 2.8.
O=[N+]([O-])c1ccc(O)c(/C=N\N=C2c3ccccc3-c3ccccc32)c1 was read as CXCR6 inh 22.7, EBI2 block -4.2, m5-HT2A agonist 0.0, APJ ag -0.9, CCR6 antag 56.4* and APJ antagonist 26.2.
Screening Cc1ncc(C(O)c2ccccc2)n1Cc1ccccc1 (stereo not drawn) returned CXCR6 inh -4.6, EBI2 block 4.3 and m5-HT2A agonist 2.2.
Screening Cc1ccc(C)c2sc(NC(=O)c3nc4ccccc4s3)nc12 returned CXCR6 inh 38.3, EBI2 block 1.6, m5-HT2A agonist 6.3, APJ ag -3.3, CCR6 antag 50.6* and APJ antagonist 16.1.
C[C@@H]1CCC[C@]2(O[C@@H](CCO)C[C@@H](O)[C@@H]2O)O1 was read as CXCR6 inh 0.5, EBI2 block -9.3, m5-HT2A agonist 6.0, APJ ag -3.2, CCR6 antag 2.3 and APJ antagonist -0.4.
For CC(=O)Nc1sc(N/N=C\c2ccccc2F)nc1-c1cccs1 the results were CXCR6 inh 11.1, EBI2 block -7.0, m5-HT2A agonist 1.7, APJ ag 0.0, CCR6 antag 50.4* and APJ antagonist 4.7.
COc1ccc(NC(=O)N2CCCC(c3nc(-c4ccc(C(C)C)cc4)no3)C2)cc1 (stereo not drawn) was read as CXCR6 inh 10.3, EBI2 block 72.5*, m5-HT2A agonist -0.3, APJ ag 2.7, CCR6 antag 3.8 and APJ antagonist -23.8.
For COc1ccc(NC(=O)c2ccc(CN3CCN(c4ccccc4)CC3)cc2)cc1OC the results were CXCR6 inh 2.0, EBI2 block 0.8, m5-HT2A agonist 5.5, APJ ag 4.2, CCR6 antag -10.5 and APJ antagonist 8.8.
Screening Cc1cc(C)c(Cn2cnc(-c3ccc([N+](=O)[O-])cc3)c2)c(C)c1 returned CXCR6 inh -4.5, EBI2 block 42.1, m5-HT2A agonist -0.2, APJ ag -5.6, CCR6 antag 8.9 and APJ antagonist 12.7.
For NC(=S)N/N=C/c1ccc(C23CC4CC(CC(C4)C2)C3)cc1 the results were APJ ag -5.8, CCR6 antag 65.5* and APJ antagonist 29.1.
CC(C)(C)C(=O)/C(=C\c1ccc([N+](=O)[O-])cc1)n1cncn1 was read as APJ ag -6.7 and APJ antagonist 69.8*.
Screening CN(c1ccccc1)S(=O)(=O)c1ccc(C(=O)NCc2ccc(F)cc2)cc1 returned CXCR6 inh 2.6, EBI2 block 13.6, m5-HT2A agonist 3.6, APJ ag -3.8, CCR6 antag 18.7 and APJ antagonist -4.0.
For Cc1nc2ccc(S(=O)(=O)NCC(=O)NCc3ccc(Cl)cc3)cc2s1 the results were CXCR6 inh -2.2, EBI2 block 6.4, m5-HT2A agonist -0.5, APJ ag 5.6, CCR6 antag 12.2 and APJ antagonist -12.3.
Screening N#C/C(=C\c1ccc(O)c(O)c1)S(=O)(=O)c1ccccc1 returned CXCR6 inh 23.4, EBI2 block 8.2, m5-HT2A agonist -6.8, APJ ag -6.8, CCR6 antag 52.7* and APJ antagonist 19.0.
Screening C=CCC1(CC=C)CCCN1C(=O)C1CCC(=O)N(Cc2ccc(Cl)cc2)C1 (stereo not drawn) returned CXCR6 inh 4.9, EBI2 block 27.9 and m5-HT2A agonist -4.8.
Cc1cccc(C(=O)OCC(=O)c2ccc(CC(=O)N3CCOCC3)s2)c1C was read as CXCR6 inh 9.0, EBI2 block 0.1, m5-HT2A agonist -3.5, APJ ag -2.9, CCR6 antag 17.2 and APJ antagonist 8.2.
For O=C1/C(=C\c2ccc(O)cc2)SC(=S)N1/N=C/c1ccc(O)cc1 the results were CXCR6 inh 47.1*, EBI2 block 10.6, m5-HT2A agonist -11.2, APJ ag -7.1, CCR6 antag 66.2* and APJ antagonist 30.0.
Screening CC(C)(C)c1ccc(C(=O)N2CCN(C(=O)c3ccco3)CC2)cc1 returned CXCR6 inh -7.7, EBI2 block -9.5, m5-HT2A agonist 2.1, APJ ag -5.0, CCR6 antag -4.3 and APJ antagonist 14.7.
`NS(=O)(=O)c1ccc(NC(=O)c2ccc(F)cc2F)c(NC(=O)c2ccc(F)cc2F)c1` gave CXCR6 inh 1.9, EBI2 block -2.7, m5-HT2A agonist 3.7, APJ ag -1.2, CCR6 antag 50.7* and APJ antagonist -3.5.
For COc1ccc(N=C2S/C(=C\c3ccc(N4CCOCC4)o3)C(=O)N2CCc2c[nH]c3ccccc23)cc1 the results were CXCR6 inh 12.5, EBI2 block 80.9*, m5-HT2A agonist 1.0, APJ ag 0.8 and APJ antagonist 9.8.
Screening O[C@H]1CN(Cc2cccs2)[C@@H](c2ccccc2)C[C@@H]1n1cc(C2CC2)nn1 returned CXCR6 inh 6.3, EBI2 block -0.2 and m5-HT2A agonist 3.3.
Screening CCN(CCO)c1ncnc2onc(-c3ccc(F)cc3)c12 returned CXCR6 inh 5.0, EBI2 block -10.8, m5-HT2A agonist 4.3, APJ ag -0.8, CCR6 antag 0.0 and APJ antagonist 12.8.
COc1ccccc1NS(=O)(=O)c1cc([N+](=O)[O-])ccc1N/N=C/c1sc(N2CCOCC2)nc1-c1ccccc1 was read as CXCR6 inh 43.8*, EBI2 block 27.4, m5-HT2A agonist -0.4 and CCR6 antag 62.5*.
